Reference: ChEMBL document CHEMBL2086240, “Enhanced cellular uptake and in vitro antitumor activity of short-chain fatty acid acylated daunorubicin-GnRH-III bioconjugates” (Eur J Med Chem, 2012)

Columns and labels:
HT-29 [1] = test: Cellular uptake in human HT-29 cells after 6 hrs by flow cytometer; format: ADME, cell-based; conditions: ht-29, 6 h
How it was run: (§1)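 Cells plated at 1 x 10^5 per well, grown 24 h at 37°C, then exposed to conjugate in serum-free medium (0.16–100 µM) for 6 h at 37°C. Cells detached with trypsin/EDTA, resuspended in FCS-free medium and analysed by flow cytometry. Read-out is the percentage of daunorubicin-positive living cells. Duplicate samples at each concentration; each experiment repeated twice.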

MCF7 [2] = test: Cellular uptake in human MCF7 cells after 6 hrs by flow cytometer; format: ADME, cell-based; conditions: mcf7, 6 h; how it was run: as §1
HT-29 [3] = test: Cytostatic activity against human HT-29 cells compound incubated for 6 hrs followed by compound wash out measured after 72 hrs by MTT assay; format: functional, cell-based
How it was run: (§2)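 Cells plated at 5×10^3 per well and grown 24 h. Exposed 6 h to compound in serum-free RPMI-1640 (2.6×10^-4–10^2 µM, six parallels per concentration), washed twice, then cultured 72 h in serum-containing medium. MTT added at 367 µg/mL final for 3.5 h; crystals dissolved in DMSO; OD540 minus OD620 read. Cytostasis% = [1−(OD_treated/OD_control)]×100; IC50 taken from a sigmoidal fit. Three independent experiments, averaged.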

[4] = target: T1, Gonadotropin-releasing hormone receptor (Homo sapiens, UniProt P30968); test: Displacement of [125I][D-Trp6]GnRH1 from GnRH receptor expressed in human pituitary membrane by gamma counting; format: cell membranes
T1 sequence (P30968 whole entry): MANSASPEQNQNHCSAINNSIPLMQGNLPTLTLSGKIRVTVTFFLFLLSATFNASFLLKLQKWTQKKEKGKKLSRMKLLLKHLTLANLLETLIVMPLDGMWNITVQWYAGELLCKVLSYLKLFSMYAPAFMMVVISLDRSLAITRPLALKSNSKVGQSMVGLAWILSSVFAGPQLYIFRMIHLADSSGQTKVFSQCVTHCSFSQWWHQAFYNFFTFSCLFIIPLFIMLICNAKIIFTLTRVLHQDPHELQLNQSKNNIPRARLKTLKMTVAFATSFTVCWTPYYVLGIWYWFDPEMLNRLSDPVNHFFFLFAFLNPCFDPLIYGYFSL
How it was run: (§3)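 Membranes came from autopsy anterior pituitary or a surgical prostate cancer specimen, homogenized in 50 mM Tris-HCl pH 7.4 with protease inhibitors and ultracentrifuged. 50–160 µg protein was incubated with 60-80,000 cpm [125I][D-Trp6]GnRH-I and competitor (10^-12–10^-6 M). Bound ligand was pelleted through ice-cold 1.5% BSA buffer and gamma-counted. IC50 (50% inhibition of specific binding) came from curve fitting; mean ± SE of 2–3 experiments, duplicate or triplicate.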

MCF7 [5] = test: Cytostatic activity against human MCF7 cells compound incubated for 6 hrs followed by compound wash out measured after 72 hrs by MTT assay; format: functional, cell-based; how it was run: as §2
[6] = target: T1, Gonadotropin-releasing hormone receptor; test: Displacement of [125I][D-Trp6]GnRH1 from GnRH receptor expressed in human prostate cancer membrane by gamma counting; format: cell membranes, Prostate gland; how it was run: as §3
[7] = Metabolic stability […] assessed as alpha-chymotrypsin-mediated compound degradation after 6 hrs by LC-MS analysis; format: ADME, cell-free; conditions: read-out: Drug degradation
How it was run: (§4)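 Digestion with α-chymotrypsin at an enzyme:substrate ratio of 1:50 (w/w) in 100 mM Tris-HCl/10 mM CaCl₂, pH 7.8, at 25°C. Aliquots taken at 5 min and 1, 2, 4, 6, 8 and 24 h, quenched with acetic acid, and analysed by LC-MS for intact conjugate and cleavage fragments.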

Serum = test: Metabolic stability […] assessed as alpha-chymotrypsin-mediated compound degradation after 24 hrs by LC-MS analysis; format: ADME, cell-free; how it was run: as §4
[8] = Drug metabolism in rat liver lysosomal homogenate after 24 hrs by LC-MS analysis; format: ADME, tissue-based; conditions: tissue homogenate
How it was run: (§5)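 Conjugate at 0.1 µg/µL in 0.2 M NaOAc pH 5.0, mixed 1:1 (w/w) with rat liver lysosomal homogenate (protein 17.4 µg/µL by BCA). Incubated at 37°C; aliquots taken at 5 min and 1, 2, 4, 6, 8 and 24 h. Fragments identified by ESI ion-trap LC-MS on a C18 column with a formic acid/acetonitrile gradient, positive mode, m/z 100–2500.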

[9] = Chemical stability of the compound in serum-free DMEM cell culture media after 6 hrs by RP-HPLC analysis; format: physicochemical
How it was run: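 Conjugate dissolved in water (20% of final volume), then diluted with serum-free DMEM to a final 0.5 mg/mL. Incubated at 37°C for 6 h with hourly sampling. Monitored by analytical RP-HPLC on a C18 or CN column, gradient of 0.1% TFA water/MeCN, detection at 220 nm.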

[10] = Drug metabolism in rat liver lysosomal homogenate after 2 hrs by LC-MS analysis; format: ADME, tissue-based; conditions: tissue homogenate; how it was run: as §5
[11] = Metabolic stability in presence of alpha-chymotrypsin assessed as compound remaining after 6 hrs by LC-MS analysis
HT-29 [12] = test: Cellular uptake in human HT-29 cells at 20 uM after 6 hrs by flow cytometer; format: ADME, cell-based; conditions: ht-29, 6 h
How it was run: (§6)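 Cells were seeded at 1 x 10^5 per well and grown 24 h. MCF-7 were kept in DMEM and HT-29 in RPMI-1640, each with 10% FCS, at 37°C and 5% CO2. Cells were exposed to bioconjugate in serum-free medium (0.16–100 µM) for 6 h at 37°C, then detached with trypsin/EDTA. Flow cytometry gave % daunorubicin-positive living cells; duplicates, two independent experiments, mean ± SD.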

HT-29 [13] = test: Cellular uptake in human HT-29 cells at 100 uM after 6 hrs by flow cytometer; format: ADME, cell-based; conditions: ht-29, 6 h; how it was run: as §6
MCF7 [14] = test: Cellular uptake in human MCF7 cells at 20 uM after 6 hrs by flow cytometer; format: ADME, cell-based; conditions: mcf7, 6 h; how it was run: as §6
MCF7 [15] = test: Cellular uptake in human MCF7 cells at 100 uM after 6 hrs by flow cytometer; format: ADME, cell-based; conditions: mcf7, 6 h; how it was run: as §6
[16] = Metabolic stability in human serum assessed as alpha-chymotrypsin-mediated compound degradation after 4 hrs by LC-MS analysis; format: ADME, cell-free; conditions: Tris-HCl/CaCl2 buffer; in the assay text read “in Tris-HCl/CaCl2 buffer” for “in human serum”; read-out: Drug degradation; how it was run: as §4
[17] = Metabolic stability […] assessed as alpha-chymotrypsin-mediated compound degradation after 8 hrs by LC-MS analysis; format: ADME, cell-free; conditions: read-out: Drug degradation; how it was run: as §4
MCF7 [18] = test: Cellular uptake in human MCF7 cells at 4 uM after 6 hrs by flow cytometer; format: ADME, cell-based; conditions: mcf7, 6 h; how it was run: as §1
[19] = Octanol-water partition coefficient, log P of the compound by shake flask method; format: physicochemical
How it was run: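 Shake-flask octanol/water partitioning with RP-HPLC quantitation. P calculated as the ratio of octanol to water HPLC peak areas, then converted to logP.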

| SMILES | Drug uptake (HT-29 [1]) | Drug uptake (MCF7 [2]) | IC50 (HT-29 [3]) [µM] | IC50 (MCF7 [5]) [µM] | metabolised at 6 h [7] [%] | Stability (Serum) | Drug metabolism [8] | Stability [9] | Drug metabolism [10] | also measured |
| --- | --- | --- | --- | --- | --- | --- | --- | --- | --- | --- |
| COc1cccc2c1C(=O)c1c(O)c3c(c(O)c1C2=O)C[C@@](O)(/C(C)=N/OCC(=O)NCCCC[C@@H](NC(=O)[C@H](Cc1ccc(O)cc1)NC(=O)[C@H](CO)NC(=O)[C@H](Cc1c[nH]c2ccccc12)NC(=O)[C@H](Cc1cnc[nH]1)NC(=O)[C@@H]1CCC(=O)N1)C(=O)N[C@@H](CC(C)C)C(=O)N[C@@H](CCCNC(=N)N)C(=O)N1CCC[C@H]1C(=O)NCC(N)=O)C[C@@H]3O[C@H]1C[C@H](N)[C@H](O)[C@H](C)O1 | Dose-dependent effect | Dose-dependent effect | 20.2 | 4.1 |  |  |  |  |  | IC50 [4]: 0.00162 µM; IC50 [6]: 0.0165 µM |
| CCC(=O)NCCCC[C@H](NC(=O)[C@H](Cc1c[nH]c2ccccc12)NC(=O)[C@H](Cc1cnc[nH]1)NC(=O)[C@@H]1CCC(=O)N1)C(=O)N[C@@H](Cc1cnc[nH]1)C(=O)N[C@@H](CC(=O)O)C(=O)N[C@@H](Cc1c[nH]c2ccccc12)C(=O)N[C@@H](CCCCNC(=O)CO/N=C(\C)[C@]1(O)Cc2c(O)c3c(c(O)c2[C@@H](O[C@H]2C[C@H](N)[C@H](O)[C@H](C)O2)C1)C(=O)c1c(OC)cccc1C3=O)C(=O)N1CCC[C@H]1C(=O)NCC(N)=O | Dose-dependent effect | Dose-dependent effect | 17.2 | 3.6 | 45 | Unstable | Active | Stable | Active |  |
| CCCCCC(=O)NCCCC[C@H](NC(=O)[C@H](Cc1c[nH]c2ccccc12)NC(=O)[C@H](Cc1cnc[nH]1)NC(=O)[C@@H]1CCC(=O)N1)C(=O)N[C@@H](Cc1cnc[nH]1)C(=O)N[C@@H](CC(=O)O)C(=O)N[C@@H](Cc1c[nH]c2ccccc12)C(=O)N[C@@H](CCCCNC(=O)CO/N=C(\C)[C@]1(O)Cc2c(O)c3c(c(O)c2[C@@H](O[C@H]2C[C@H](N)[C@H](O)[C@H](C)O2)C1)C(=O)c1c(OC)cccc1C3=O)C(=O)N1CCC[C@H]1C(=O)NCC(N)=O | Dose-dependent effect | Dose-dependent effect | 20.1 | 1.5 | 30 |  | Active | Stable | Active | Drug degradation (Serum): 90% |
| CCCCCCCCCCCCCC(=O)NCCCC[C@H](NC(=O)[C@H](Cc1c[nH]c2ccccc12)NC(=O)[C@H](Cc1cnc[nH]1)NC(=O)[C@@H]1CCC(=O)N1)C(=O)N[C@@H](Cc1cnc[nH]1)C(=O)N[C@@H](CC(=O)O)C(=O)N[C@@H](Cc1c[nH]c2ccccc12)C(=O)N[C@@H](CCCCNC(=O)CO/N=C(\C)[C@]1(O)Cc2c(O)c3c(c(O)c2[C@@H](O[C@H]2C[C@H](N)[C@H](O)[C@H](C)O2)C1)C(=O)c1c(OC)cccc1C3=O)C(=O)N1CCC[C@H]1C(=O)NCC(N)=O | Dose-dependent effect | Dose-dependent effect | 37.4 | 6.8 |  |  | Active | Stable | Active | Drug uptake (MCF7 [18]): 41.3%; logP [19]: -0.596 |

These reach a lower IC50 (HT-29 [3]). Values come first.

| Drug uptake (HT-29 [1]) | Drug uptake (MCF7 [2]) | IC50 (HT-29 [3]) [µM] | IC50 (MCF7 [5]) [µM] | metabolised at 6 h [7] [%] | Stability (Serum) | Drug metabolism [8] | Stability [9] | Drug metabolism [10] | SMILES | also measured |
| --- | --- | --- | --- | --- | --- | --- | --- | --- | --- | --- |
| Dose-dependent effect | Dose-dependent effect | 16.4 | 2.5 | 34 | Unstable | Active | Stable | Active | COc1cccc2c1C(=O)c1c(O)c3c(c(O)c1C2=O)C[C@@](O)(/C(C)=N/OCC(=O)NCCCC[C@H](NC(=O)[C@H](Cc1c[nH]c2ccccc12)NC(=O)[C@H](CC(=O)O)NC(=O)[C@H](Cc1cnc[nH]1)NC(=O)[C@H](CCCCNC(=O)CC(C)C)NC(=O)[C@H](Cc1c[nH]c2ccccc12)NC(=O)[C@H](Cc1cnc[nH]1)NC(=O)[C@@H]1CCC(=O)N1)C(=O)N1CCC[C@H]1C(=O)NCC(N)=O)C[C@@H]3O[C@H]1C[C@H](N)[C@H](O)[C@H](C)O1 | metabolised at 8 h [17]: 50% |
| Dose-dependent effect | Dose-dependent effect | 13.6 | 1.6 | 50 | Unstable | Active | Stable | Active | C/C=C/C(=O)NCCCC[C@H](NC(=O)[C@H](Cc1c[nH]c2ccccc12)NC(=O)[C@H](Cc1cnc[nH]1)NC(=O)[C@@H]1CCC(=O)N1)C(=O)N[C@@H](Cc1cnc[nH]1)C(=O)N[C@@H](CC(=O)O)C(=O)N[C@@H](Cc1c[nH]c2ccccc12)C(=O)N[C@@H](CCCCNC(=O)CO/N=C(\C)[C@]1(O)Cc2c(O)c3c(c(O)c2[C@@H](O[C@H]2C[C@H](N)[C@H](O)[C@H](C)O2)C1)C(=O)c1c(OC)cccc1C3=O)C(=O)N1CCC[C@H]1C(=O)NCC(N)=O |  |
| Dose-dependent effect | Dose-dependent effect | 8.1 | 2.6 |  |  |  |  |  | COc1cccc2c1C(=O)c1c(O)c3c(c(O)c1C2=O)C[C@@](O)(/C(C)=N/OCC(=O)NCCCC[C@H](NC(=O)[C@H](Cc1c[nH]c2ccccc12)NC(=O)[C@H](CC(=O)O)NC(=O)[C@H](Cc1cnc[nH]1)NC(=O)[C@H](CCCCN)NC(=O)[C@H](Cc1c[nH]c2ccccc12)NC(=O)[C@H](Cc1cnc[nH]1)NC(=O)[C@@H]1CCC(=O)N1)C(=O)N1CCC[C@H]1C(=O)NCC(N)=O)C[C@@H]3O[C@H]1C[C@H](N)[C@H](O)[C@H](C)O1 |  |
| Dose-dependent effect | Dose-dependent effect | 2 | 2.2 | 90 | Unstable | Active | Stable | Active | COc1cccc2c1C(=O)c1c(O)c3c(c(O)c1C2=O)C[C@@](O)(/C(C)=N/OCC(=O)NCCCC[C@H](NC(=O)[C@H](Cc1c[nH]c2ccccc12)NC(=O)[C@H](CC(=O)O)NC(=O)[C@H](Cc1cnc[nH]1)NC(=O)[C@H](CCCCNC(=O)C(C)C)NC(=O)[C@H](Cc1c[nH]c2ccccc12)NC(=O)[C@H](Cc1cnc[nH]1)NC(=O)[C@@H]1CCC(=O)N1)C(=O)N1CCC[C@H]1C(=O)NCC(N)=O)C[C@@H]3O[C@H]1C[C@H](N)[C@H](O)[C@H](C)O1 | remaining at 6 h [11]: 10%; Drug uptake (HT-29 [12]): 96.9%; Drug uptake (HT-29 [13]): 99.9%; Drug uptake (MCF7 [14]): 93.3%; Drug uptake (MCF7 [15]): 99.7%; metabolised at 4 h [16]: 60% |
